Broadly, the MIC50 is the lowest concentration that inhibits either 50% of growth or 50% of the strains tested, depending on the study. Broadly, the MIC90 is the lowest concentration that inhibits either 90% of growth or 90% of the strains tested, depending on the study. A lower MIC90 goes with higher susceptibility.

The values below come from ChEMBL document CHEMBL1148927, “A novel antimicrobial indolizinium alkaloid from Aniba panurensis” (J Nat Prod, 2004).

Series [1] has as its system Enterococcus faecium. Nature of the series: […] activity against Enterococcus faecium 1438 at 100 ug/mL after 18 hrs by broth microdilution assay. Format: functional, organism-based. The procedure, abridged: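 E. faecium 1438 clinical isolate grown at 37 °C with 100 rpm shaking in Todd Hewitt broth with 0.5% yeast extract and 2% NaCl to exponential phase. Culture adjusted to A600 0.3, then diluted 1:1000. Added to dried sample in wells, incubated 18 h, and growth read at A650 against medium-only cultures. Chloramphenicol 100 µg/mL was the inhibition control.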
In general terms: In broth dilution the organism is exposed to a series of concentrations in liquid medium.

Another series has as its system Candida albicans. The experiment in a line: Antifungal activity against Candida albicans 99-788 after 24 hrs by broth microdilution assay. Type of series: functional. The method in brief: (§1)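 Clinical isolates grown in YM broth at 37 °C with shaking at 100 rpm to exponential phase, adjusted to A600 = 0.3, then diluted 1:150 (C. albicans) or 1:128 (C. neoformans). Samples dried in wells, culture added, and tested top dose 250 µg/mL plus five 2-fold dilutions. Incubation 24 h (C. albicans) or 72 h (C. neoformans). A650 read; MIC50 = concentration lowering A650 ≥50% vs medium-only cultures.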

The test system of series [2] is Staphylococcus aureus. Nature of the series: […] activity against Staphylococcus aureus 385 after 24 hrs by broth microdilution assay.
The subject of series [3] is Enterococcus faecium. Nature of the series: […] activity against Enterococcus faecium 1438 by broth microdilution assay. Type of series: functional.
Series [4] can be described thus: Toxicity in sheep red blood cells assessed as hemolysis after 2 hrs. Format: cell-based, Ovis aries. The following applies: erythrocyte. The method in brief: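 Sheep red blood cells at 4% final in 0.2 mL, with samples serially diluted in phosphate-buffered saline; highest dose contained 5% DMSO. Incubated 2 h at 37 °C, then 0.1 mL taken to measure hemolysis.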

Series [5] concerns Cryptococcus neoformans. Nature of the series: Antifungal activity against Cryptococcus neoformans 96-1034 by broth microdilution assay. Type of series: functional. The method in brief:
(§2)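 Broth microdilution in RPMI 1640 buffered with MOPS, following NCCLS guidelines; values reported as MIC90.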

The test system of a further series is Nakaseomyces glabratus. The experiment in a line: Antifungal activity against Candida glabrata by broth microdilution assay. Type of series: functional. The method in brief: as §2
The subject of the next series is Clavispora lusitaniae. The experiment in a line: Antifungal activity against Candida lusitaniae by broth microdilution assay. Format: functional. The method in brief:
as §2

A short description of series [6]: Lipophilicity, log K in octanol water. Type of series: physicochemical.
The subject of series [7] is Cryptococcus neoformans. Nature of the series: Antifungal activity against Cryptococcus neoformans 96-1034 after 72 hrs by broth microdilution assay. Type of series: functional. The method in brief: as §1
A further series relates to Pichia kudriavzevii. Nature of the series: Antifungal activity against Candida krusei ATCC 6258 by broth microdilution assay. Type of series: functional. The procedure, abridged: as §2
The next series deals with Candida parapsilosis. Nature of the series: Antifungal activity against Candida parapsilosis ATCC 22019 by broth microdilution assay. Format: functional. The following applies: Lodderomyces parapsilosis. The procedure, abridged: as §2
The subject of series [8] is Staphylococcus aureus. The experiment in a line: […] activity against Staphylococcus aureus 385 at 100 ug/mL after 24 hrs by broth microdilution assay.

SMILES strings stand for the structures. The source made the active and inactive calls. The calls are words filed in the database; no cut-off is given here.

On to `O=C(N[C@H](CO)[C@H](O)c1ccc([N+](=O)[O-])cc1)C(Cl)Cl`, for which the outcome in the series with Enterococcus faecium [1] was Active.

Regarding `CCCCCCCC/C=C\c1c(C)c(/C=C\CCCCCCCC)c2[n+](c1C)CCC2.O=C([O-])C(F)(F)F` [ANIBAMINE], the MIC50 is 0.25 µg/mL in the series on Candida albicans, more than 25 µg/mL in the series with Staphylococcus aureus [2], 0.25 µg/mL in the series with Enterococcus faecium [3] and 0.25 µg/mL against Cryptococcus neoformans [7]. The MIC90 against Candida albicans turned out to be 0.5 µg/mL; with Cryptococcus neoformans [5], 0.25 µg/mL; in the series with Nakaseomyces glabratus, 2 µg/mL; against Clavispora lusitaniae, 1 µg/mL; in the series on Pichia kudriavzevii, 0.5 µg/mL; against Candida parapsilosis it was 0.5 µg/mL. In addition, the Activity result in series [4] is “Toxic”. In addition, in series [6], the “log K” value turned out to be 9.1.

On to `O=C(O)c1cn(C2CC2)c2cc(N3CCNCC3)c(F)cc2c1=O`, for which the outcome with Staphylococcus aureus [8] was Active.
